A selection: hits, their analogues and other compounds. The true share with any hit is near 3.4%.
Efa HMGR inh = inhibitors of E. faecalis class II HMGR, primary screen, biochemical, Enterococcus faecalis | 190,000 tested, 0.41% active | inhibition, % at 10 µM | purified E. faecalis HMGR, NADPH absorbance 340 nm kinetic | HMG-CoA reductase (Enterococcus faecalis, mvaE);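 active = inhibition above a set limit, the median over all tested compounds plus 3 SD, cut at about 9.5% in these data; inconclusive = no clear call, values can overlap the other calls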;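 also: enzyme runs in reverse so mevalonate oxidation gives rising NADPH absorbance; 0% = complete reaction with DMSO and 100% = background rate lacking mevalonate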
Wee1 stabilizer = Wee1 degradation inhibitors, primary screen, cell-based, HeLa, Wee1K328M-luciferase, luminescence; Wee1-like protein kinase (Homo sapiens), P30291; HeLa Luc-Wee1K328M stability; 100% = proteasome inhibitor MG132 effect; reporter increase, % at 5 µM; 220,000 tested, 1.2% active; AID 1321, 2008;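 active = activation above the mean of all tested compounds plus 3 SD, set per screening run, cut at about 8.8% in these data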;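 also: cells exposed to compound for 20 h before luminescence read; 0% = DMSO alone and 100% = MG132 at 30 µM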
RanGTP-Imp inh = inhibitors of RanGTP-importin-beta interaction, primary screen, biochemical, FRET, CFP-Ran, YFP-importin-beta, homogeneous | inhibition, % (concentration not given with the values) | cell-free CFP-Ran/YFP-importin-beta FRET ratio | 300,000 tested, 1.1% active;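 active = more than half of the replicate wells show a fall in the fluorescence ratio signal beyond about 16%, limit read from the data, passing the limit was not always enough; inconclusive = exactly half of the replicate wells pass the set limit; inactive = fewer than half of replicates pass the limit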;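 also: 0% = DMSO wells and 100% = Ran loaded with GDP instead of GTP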
PHOSPHO1 inh = PubChem AID 1565 | Phosphoethanolamine/phosphocholine phosphatase (Homo sapiens), Q8TCT1 | inhibition, % at 13.3 µM | 290,000 tested, 1.1% active | recombinant PHOSPHO1, absorbance phosphatase assay; in the data active = inhibition above about 60%
Runt-CBFb FRET = inhibitors of RUNX1 Runt–CBFb binding, primary screen, biochemical, FRET, Cerulean-Runt, Venus-CBFb, uHTS; Runt-related transcription factor 1 (Homo sapiens) + Core-binding factor subunit beta …; Cerulean-Runt/Venus-CBFb FRET ratio 530/480, 1 h; inhibition, % at 20 µM; 220,000 tested, 0.46% active; AID 1496, 2009;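 active = inhibition over about 50% at 20 µM in the single-dose screen, limit read from the data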;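 also: 0% = DMSO wells and 100% = excess unlabeled CBFb competitor control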
Target sequence (Q01196 whole entry, looked up): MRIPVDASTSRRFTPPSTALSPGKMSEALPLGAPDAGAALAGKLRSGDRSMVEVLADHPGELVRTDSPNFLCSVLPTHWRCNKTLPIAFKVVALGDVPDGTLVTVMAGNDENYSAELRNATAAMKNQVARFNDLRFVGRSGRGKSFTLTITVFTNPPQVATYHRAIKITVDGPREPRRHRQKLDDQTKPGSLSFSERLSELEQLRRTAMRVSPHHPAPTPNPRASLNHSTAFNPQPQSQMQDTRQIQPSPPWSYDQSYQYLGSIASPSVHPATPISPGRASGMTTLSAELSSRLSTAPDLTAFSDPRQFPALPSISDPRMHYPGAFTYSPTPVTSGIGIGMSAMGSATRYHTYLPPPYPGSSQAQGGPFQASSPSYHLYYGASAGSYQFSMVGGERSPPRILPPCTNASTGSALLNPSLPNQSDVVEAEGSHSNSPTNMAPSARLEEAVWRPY
Target sequence (Q13951 whole entry, looked up): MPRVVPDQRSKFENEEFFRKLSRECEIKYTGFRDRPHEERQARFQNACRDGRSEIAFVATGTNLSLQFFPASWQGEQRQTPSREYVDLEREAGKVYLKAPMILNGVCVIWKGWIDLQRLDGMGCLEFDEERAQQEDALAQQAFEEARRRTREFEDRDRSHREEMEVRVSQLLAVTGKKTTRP
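Measured by: fluorescence energy transfer, 422 nm excitation, 530/480 nm emission; test system: Cerulean-tagged RUNX1 Runt domain (FRET donor) fusion protein; buffer or medium: Tris pH 7.5 buffer with BSA; compound: one dose, 20 µM compound, 1% DMSO; times: two 1 h room-temperature incubations shielded from light; benchmarks: unlabeled CBFb 5 µM, positive control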
Runt-SMMHC FRET = inhibitors of RUNX1 Runt–CBFb-SMMHC binding, primary screen, biochemical, FRET, Cerulean-Runt, Venus-CBFb-SMMHC, uHTS | 220,000 tested, 0.74% active | inhibition, % at 20 µM | Cerulean-Runt/Venus-CBFb-SMMHC FRET ratio 530/480, 1 h | Runt-related transcription factor 1 (Homo sapiens) + Core-binding factor subunit beta … | AID 1434, 2008;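 active = mean inhibition across duplicate retests at 20 µM reaching about 50%, limit read from the data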;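 also: 0% = DMSO wells and 100% = wells with excess untagged CBFb-SMMHC; inhibitors lower the FRET ratio by blocking Runt binding to CBFb-SMMHC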
* hit, by the source's call.

Screening CCOC(=O)C1(Cc2ccc(OC)cc2)CCN(C(=O)CCn2ccc(C)n2)CC1 returned Efa HMGR inh -1.5, Wee1 stabilizer 8.8*, RanGTP-Imp inh -1.7, PHOSPHO1 inh 34.6, Runt-CBFb FRET -1.8 and Runt-SMMHC FRET -1.8.
`Cc1ccc(CS(=O)Cc2ccc(C(=O)NCc3ccccc3Br)o2)cc1` (stereo unspecified) gave RanGTP-Imp inh -1.6 and PHOSPHO1 inh 22.5.
`CCOc1ccc(-c2nnc(SCc3nc4ccccc4[nH]3)n2N)cc1` gave Efa HMGR inh -1.1, Wee1 stabilizer -1.5, RanGTP-Imp inh 1.7, PHOSPHO1 inh 76.4*, Runt-CBFb FRET 6.0 and Runt-SMMHC FRET 0.4.
`O=C(CSc1nc(O)cc(=O)[nH]1)Nc1ccc2c(c1)CCC2` gave Efa HMGR inh -2.3, Wee1 stabilizer 6.7, RanGTP-Imp inh inconclusive, PHOSPHO1 inh 56.2, Runt-CBFb FRET -7.8 and Runt-SMMHC FRET 4.1.
Screening Cc1cc(N2C(=O)C(O)=C(C(=O)c3cc4ccccc4o3)C2c2cccs2)no1 (stereo unspecified) returned RanGTP-Imp inh 42.3* and PHOSPHO1 inh 1.5.
For CC(C)N1CCc2c(sc(NC(=O)CN3C(=O)c4ccccc4C3=O)c2C(N)=O)C1 the results were Efa HMGR inh -3.0, Wee1 stabilizer -2.3, RanGTP-Imp inh 142.3*, PHOSPHO1 inh 47.7, Runt-CBFb FRET 98.3* and Runt-SMMHC FRET 129.1*.
Screening CCOC(=O)C1=C(C)NC(SCC(=O)Nc2nc(C)cs2)=C(C#N)C1c1cccs1 (stereo unspecified) returned Efa HMGR inh -2.2, Wee1 stabilizer -2.1, RanGTP-Imp inh 1.0, PHOSPHO1 inh 76.4*, Runt-CBFb FRET -0.2 and Runt-SMMHC FRET -6.2.
Screening CCCCNC(=O)Nc1ccccc1C(=O)NCCC returned Efa HMGR inh 0.3, Wee1 stabilizer -1.1, RanGTP-Imp inh -6.3, PHOSPHO1 inh 1.5, Runt-CBFb FRET -1.1 and Runt-SMMHC FRET 2.2.
`COc1cc(OC)cc(C(=O)NCCOC23CC4CC(CC(C4)C2)C3)c1` gave Efa HMGR inh -10.2, Wee1 stabilizer 9.4*, RanGTP-Imp inh -9.0, PHOSPHO1 inh 22.6, Runt-CBFb FRET -3.9 and Runt-SMMHC FRET -5.7.
`COc1ccc(-c2cc3ccc(O)cc3oc2=O)cc1` gave RanGTP-Imp inh 127.6* and PHOSPHO1 inh -1.1.
`O=C(CN1CCN(S(=O)(=O)c2ccc(F)cc2)CC1)NC1CCCC1` gave RanGTP-Imp inh -3.0 and PHOSPHO1 inh 60.6*.
Screening CN(C)/C=C(/C(=O)c1ccc(Cl)cc1)S(=O)(=O)c1ccc(Cl)cc1 returned Efa HMGR inh 11.8*, Wee1 stabilizer 0.1, RanGTP-Imp inh -2.9, PHOSPHO1 inh 28.3, Runt-CBFb FRET 1.2 and Runt-SMMHC FRET 3.5.
Screening COc1ccc(S(=O)(=O)N2CCCC2c2cccs2)cc1 (stereo unspecified) returned Wee1 stabilizer -1.4, RanGTP-Imp inh 4.1, PHOSPHO1 inh -1.6, Runt-CBFb FRET -0.8 and Runt-SMMHC FRET -1.1.
For Cc1ccc(N(CC(O)CN2C(=O)NC(C)(C)C2=O)S(=O)(=O)c2ccc([N+](=O)[O-])cc2)cc1 (stereo unspecified) the results were RanGTP-Imp inh -1.3 and PHOSPHO1 inh 10.0.
CCOc1ccc(-c2nnc3ccc(SCc4ccc(C(=O)OC)o4)nn23)cc1 was read as Efa HMGR inh -8.2, Wee1 stabilizer 1.2, RanGTP-Imp inh -0.2, PHOSPHO1 inh 95.4*, Runt-CBFb FRET -0.9 and Runt-SMMHC FRET -2.3.
For O=C(N/N=C/c1ccc(Br)s1)c1ccccc1[N+](=O)[O-] the results were Wee1 stabilizer -2.4, RanGTP-Imp inh 3.3, PHOSPHO1 inh 20.3 and Runt-SMMHC FRET -0.7.
For CC(=O)Nc1ccc(NC(=O)CN(C)CCC#N)cc1 the results were Efa HMGR inh -1.3, Wee1 stabilizer 2.2, RanGTP-Imp inh -2.5, PHOSPHO1 inh -2.9, Runt-CBFb FRET -3.3 and Runt-SMMHC FRET 2.6.
`CC1CCN(C(=O)CSc2nnc(CNC(=O)c3c(F)cccc3F)o2)CC1` gave RanGTP-Imp inh -7.0 and PHOSPHO1 inh 28.7.
`CS(=O)(=O)N(CC(=O)N1CCc2ccccc2C1)Cc1ccc(Cl)cc1` gave Efa HMGR inh 0.3, Wee1 stabilizer -0.1, RanGTP-Imp inh -5.9, PHOSPHO1 inh -33.8, Runt-CBFb FRET -0.5 and Runt-SMMHC FRET -2.2.
For CSc1nsc(N/N=C/c2ccc3c(c2)OCO3)c1C#N the results were Efa HMGR inh 0.3, Wee1 stabilizer 7.3, RanGTP-Imp inh 19.9*, PHOSPHO1 inh 4.5, Runt-CBFb FRET 14.2 and Runt-SMMHC FRET 15.7.
Screening Cc1n[nH]c(=S)c2nn(-c3ccccc3F)c(C)c12 returned Efa HMGR inh -4.0, Wee1 stabilizer 0.0, RanGTP-Imp inh -30.6, PHOSPHO1 inh 64.9*, Runt-CBFb FRET 2.8 and Runt-SMMHC FRET 1.3.
O=C(COC(=O)c1ccc(O)cc1)Nc1ccccc1 was read as RanGTP-Imp inh 0.0 and PHOSPHO1 inh -24.2.
`CCC(=O)Nc1ccc2c(c1)nc(CN1CCCCC1)n2C` gave Efa HMGR inh 15.1*, Wee1 stabilizer -1.9, RanGTP-Imp inh 1.9, PHOSPHO1 inh 28.3, Runt-CBFb FRET 2.3 and Runt-SMMHC FRET 4.0.
For CCCCc1cc(=O)oc2c(CN3CCCC3)c(O)ccc12 the results were Efa HMGR inh 0.9, Wee1 stabilizer 3.5, RanGTP-Imp inh 8.1, PHOSPHO1 inh -26.2, Runt-CBFb FRET 33.9 and Runt-SMMHC FRET 94.8*.
Screening O=C1COc2ccc(C(=O)CSc3nnc(Cc4cccs4)n3-c3ccccc3)cc2N1 returned Efa HMGR inh -5.8, Wee1 stabilizer 0.6, RanGTP-Imp inh 1.7, PHOSPHO1 inh 33.0, Runt-CBFb FRET 1.5 and Runt-SMMHC FRET 2.3.
For CN(C)/C=C(/C(=O)c1ccc(Cl)cc1Cl)S(=O)(=O)c1ccccc1 the results were Efa HMGR inh -2.4, Wee1 stabilizer 9.6*, RanGTP-Imp inh -2.6, PHOSPHO1 inh -0.7, Runt-CBFb FRET 1.7 and Runt-SMMHC FRET 0.7.
`C=CCOC(=O)C1=C(C)NC(SCC(=O)NC(=O)OCC)=C(C#N)C1c1cccnc1` (stereo unspecified) gave Efa HMGR inh 0.6, Wee1 stabilizer 3.3, RanGTP-Imp inh -3.7, PHOSPHO1 inh 77.5*, Runt-CBFb FRET -1.0 and Runt-SMMHC FRET -1.4.
